# Screening data from PubChem BioAssay.
# Ecoli tolC: E. coli tolC mutant growth inhibition | 2.2% of 65,000 active | E. coli BW25113 tolC mutant growth, OD615 | AID 573 | growth inhibition, % at 10 µM (by protocol);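 active means growth inhibition at or above a cutoff equal to the mean over every tested compound plus 3 SD, cut at about 60% in these data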;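 further: growth measured after 20 h incubation at 37 °C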
#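 Signal: optical density read at 615 nm; Assay system: E. coli ΔtolC::kan strain BW25113; Times: 20 h incubation with compound, 37 °C; Dosing: 10 µM final, single dose.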
# Ecoli WT expand: E. coli BW25113 growth inhibition, expanded screen; OD600 absorbance; growth inhibition, % at 100 µM; 0.15% of 98,000 active; AID 710;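 active means growth inhibition above about 50% at one test dose, limit read from the data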;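 further: growth measured after 20 h incubation at 37 °C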
# AP complement: orthogonal test for alternative complement pathway inhibitors | Human serum alternative complement pathway, LPS-coated ELISA, C3 deposition; tested in compound mixtures | inhibition, % at 5 µM | 0.08% of 62,000 active | AID 1235;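 active means inhibition above 30% in each of the two pooled mixtures holding the compound, so the lower value exceeds 30%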;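 further: 0% = serum in Mg-EGTA without compound and 100% = EDTA serum blank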
#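 Medium: diluted human serum in Mg2+-EGTA GVB++. Assay system: human serum complement alternative pathway, C3 deposition onto LPS. Also added: Plate-bound LPS. Technique: Anti-C3 ELISA, OD 450 nm. Measure: percent inhibition. Incubation: 1 h at 37 °C. Dosing: 5 µM each compound, pools of ten, 50 µM per pool.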
# HePTP inhibitor: human HePTP phosphatase inhibition; P35236; recombinant HePTP phosphatase activity, OD absorbance; inhibition, % at 20 µM; 0.64% of 110,000 active; in the data active means inhibition above about 50%;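 further: plate controls were vehicle for no effect and reference inhibitor for full effect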
# PLAP act: activators of human placental alkaline phosphatase; P05187; purified PLAP enzyme, luminescent substrate read-out; stronger effect = higher value; activation fold at 20 µM; 1.2% of 96,000 active; AID 696; in the data active means activation fold above about 2
# Target sequence (P05187 whole entry, looked up): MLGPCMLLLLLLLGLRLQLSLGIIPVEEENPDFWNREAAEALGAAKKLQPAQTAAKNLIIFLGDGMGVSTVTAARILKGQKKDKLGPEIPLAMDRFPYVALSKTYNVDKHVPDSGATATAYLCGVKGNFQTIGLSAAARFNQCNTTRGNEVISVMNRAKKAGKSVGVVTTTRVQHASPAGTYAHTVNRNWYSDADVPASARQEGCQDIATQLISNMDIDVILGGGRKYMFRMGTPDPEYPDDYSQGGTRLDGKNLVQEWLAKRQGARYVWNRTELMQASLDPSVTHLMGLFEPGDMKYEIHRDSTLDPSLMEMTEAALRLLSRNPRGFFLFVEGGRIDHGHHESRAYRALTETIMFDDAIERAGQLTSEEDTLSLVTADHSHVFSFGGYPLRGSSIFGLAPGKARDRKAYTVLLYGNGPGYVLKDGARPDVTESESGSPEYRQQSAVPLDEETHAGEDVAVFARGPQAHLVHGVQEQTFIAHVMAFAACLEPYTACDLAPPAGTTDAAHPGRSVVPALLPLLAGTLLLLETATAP
# The depositor's hits bear a star; / = no result given. In the library only some 2.3% were active in any assay of this set; here they are far more common.
SMILES,Ecoli tolC,Ecoli WT expand,AP complement,HePTP inhibitor,PLAP act
O=C1CCCC2=C1C(c1cccc(Br)c1)C1=C(CCCC1=O)O2,/,/,/,2,/
Cc1ccccc1NC(=O)c1c(O)c2cccc3c2n(c1=O)CCC3,-15,/,-7,6,0.9
NC1=NC(=O)/C(=C/c2ccc(-c3ccc([N+](=O)[O-])cc3Br)o2)S1,/,/,/,100*,/
Cc1ccc(-c2ccc(OCC(=O)NC(C)c3ccccc3)cc2)cc1 (centres undefined),/,/,/,8,/
CC1CCCCN1S(=O)(=O)c1ccc(C(=O)Nc2sccc2C(N)=O)cc1 (centres undefined),/,-6,/,/,1.3
O=C(CSc1nc2[nH]ncc2c(=O)n1-c1ccccc1)c1ccc2c(c1)OCCO2,19,-6,4,0,2.4*
Cc1ccc(COc2ccc(C=C3C(=O)NC(=O)NC3=O)cc2Br)cc1,/,/,/,4,/
O=c1cc(-c2ccccc2)[nH]c2nc3ccccc3n12,4,-5,-1,5,1.3
Cc1ccc(C)n1-c1ccc(Cl)c(C(=O)O)c1,/,/,/,104*,/
Cc1ccc(CN2CCSc3ccc(C(=O)N4CCN(c5ncccn5)CC4)cc32)cc1,68*,-12,23,3,1.1
CCOC(=O)C1CCN(c2nc3cc(OC)ccc3cc2C#N)CC1,75*,-8,14,7,1.5
COc1ccc(-c2noc(CCC(=O)N(C)c3cccc(C)c3)n2)cc1,68*,-2,10,4,1.5
O=C(CCc1ccccc1)NNC(=S)NC(=O)c1ccccc1,/,63*,/,/,1.2
Cc1csc(NC(=O)C2CCCN(S(=O)(=O)c3ccc(Br)s3)C2)n1 (centres undefined),71*,-3,-1,10,1.5
COCCNC(=O)c1cc2nc(-c3ccc(OC)c(OC)c3)cc(C(F)(F)F)n2n1,/,/,/,6,/
CCCOC(=O)c1ccc(Oc2cn[nH]c2-c2ccc(OCC)cc2O)cc1,70*,11,6,4,1.4
COc1ccc(N(CC(=O)NC(C)c2ccccc2)S(C)(=O)=O)c(OC)c1 (centres undefined),/,/,/,-2,/
COc1ccc(OC)c(N2CC(O)=C(c3nc4ccccc4s3)C2=N)c1,/,-16,/,/,2*
CCc1ccc(N2CC(C(=O)Nc3ccc(C)c(S(=O)(=O)N4CCOCC4)c3)CC2=O)cc1 (centres undefined),/,-3,/,/,2*
CCn1c2ccccc2c2cc(NC(=O)C/C(C)=N/NC(=O)OCc3ccc(OC)cc3)ccc21,/,/,/,11,/
C(=C\c1ccccc1)/CN1CCN(c2ncnc3c2oc2ccccc23)CC1,100*,-6,8,-2,1.5
COc1cccc(NCCC(=O)c2ccccc2)c1,/,/,/,-11,/
COCc1cc(=O)[nH]c(Nc2nc(C)c3cc(OC)ccc3n2)n1,/,-11,/,/,2.1*
CSc1cccc(NS(=O)(=O)c2ccccc2)c1,11,10,12,12,1
O=S(=O)(Nc1ccc(S(=O)(=O)N2CCCCC2)cc1)c1ccc(Br)s1,84*,0,4,7,1.4
SMILES,Ecoli tolC,Ecoli WT expand,AP complement,HePTP inhibitor,PLAP act
Cc1ccc(C(C(=O)NC2CCCC2)N(Cc2cccs2)C(=O)CNC(=O)c2cccs2)o1 (centres undefined),66*,-11,10,7,0.9
Cc1cc(C)c2nc(N3CCC(C(=O)NCCCN4CCCCC4)CC3)sc2c1,/,8,/,/,2*
CN1CCN(C2=NC(=O)/C(=C\c3cccc4c3OCO4)S2)CC1,/,/,/,6,/
O=C(Cc1ccc(F)cc1)Nc1cccc2ccccc12,/,/,/,103*,/
CC(C)COc1ccc(-c2nnc(-c3ccco3)o2)cc1,61*,-17,5,5,1.2
O=C1c2ccccc2CC1Sc1nnc(-c2ccccn2)o1 (centres undefined),10,1,-4,5,2.6*
CCN(CC)S(=O)(=O)c1cccc(-c2nnc(C(=O)c3ccc(C(F)(F)F)cc3)o2)c1,-8,-12,8,6,1.1
Fc1ccc(-n2c(Cc3ccccc3)nnc2SCc2nc(-c3cccs3)no2)cc1,70*,-20,-9,7,1.1
COc1ccc(-c2cc(-c3c(O)c(OC)c4occc4c3OC)[nH]n2)cc1,/,11,/,/,2.3*
O=c1c2ccccc2nc(/C=C/c2c(O)ccc3ccccc23)n1-c1ccc(O)cc1,/,/,/,-14,/
O=C(NCc1ccco1)c1cc2sccc2n1Cc1ccccc1,77*,/,-8,2,/
CC(=O)c1cccc(NC(=O)c2ccc(C)c([N+](=O)[O-])c2)c1,/,/,/,-24,/
COc1cc(C2C3=C(CC(C)(C)CC3=O)OC3=C2C(=O)CC(C)(C)C3)cc2sc(=O)oc12,/,/,/,-8,/
O=C(/C=C/c1ccc(F)cc1)N1CCC(CN2C(=O)c3cccc4cccc(c34)C2=O)CC1,/,/,/,-3,/
O=C1C2C3C=CC(C3)C2C(=O)N1/N=C/c1cccc(I)c1 (centres undefined),/,/,/,5,/
Cc1ccnc(NC(=O)COc2ccc(C)cc2C)c1,/,/,/,-24,/
COc1ccc(NC(=O)CSc2nnc(Cc3ccccc3)o2)c(OC)c1,20,10,/,8,2.3*
COc1ccc(C(=O)N2CCN(c3ccccc3)CC2)cc1OC,/,/,/,-10,/
CCOC(=O)CSc1nc2ccccc2c(=O)n1CC,7,6,8,9,0.8
CCn1c(SCC(=O)Nc2nc(-c3ccccc3)cs2)nnc1-c1ccccc1,33,-19,10,-21,2*
O=C(CSCc1cccc(Br)c1)NCCc1ccc(Cl)cc1,/,/,/,4,/
C/C(Cc1ccccc1)=N/NC(=O)c1cc(-c2ccccc2)nc2ccccc12,/,/,/,-5,/
Cc1ccc(C2=NNC(C(O)C(O)C(O)CO)S2)cc1 (centres undefined),/,9,/,/,2.4*
CC(=O)c1ccc(NC(=O)c2cnccn2)cc1,/,/,/,18,/
COc1cccc(NC(=S)NNC(=O)C(C)n2nc(C)c([N+](=O)[O-])c2C)c1 (centres undefined),/,-1,/,/,2.1*
SMILES,Ecoli tolC,Ecoli WT expand,AP complement,HePTP inhibitor,PLAP act
CCOc1ccccc1/C=C1/C(=O)NN(c2ccc(C)c(Cl)c2)C1=O,/,/,/,69*,/
O=C(COc1ccc(Cl)cc1)Nc1ccc2oc(-c3ccccc3F)nc2c1,/,/,/,57*,/
c1ccc(COc2ccc(Nc3ncnc4nc[nH]c34)cc2)cc1,3,-5,4,-1,2.3*
Cc1cccc(N2CCN(S(=O)(=O)c3ccccc3)CC2)c1,/,/,/,-15,/
O=C(COC(=O)CSCC(=O)Nc1cccc2ccccc12)Nc1ccc(Br)cn1,/,/,/,-12,/
Cc1ccc(/C=C2\C=C(c3ccc(Cl)cc3)OC2=O)o1,/,/,/,82*,/
COc1ccccc1N=Cc1c(O)n(-c2ccccc2Cl)c(=O)[nH]c1=O,/,/,/,-6,/
Cc1ccc(N2NC(=O)/C(=C\c3ccco3)C2=O)cc1C,/,/,/,-8,/
CC1CCN(S(=O)(=O)c2cccc(C(=O)NCc3cccs3)c2)CC1,62*,-7,19,10,0.8
c1ccc(CC2CCN(c3nnnn3-c3ccccc3)CC2)cc1,76*,-35,2,6,1
COc1cc(C(=O)Nc2nc(-c3cccs3)cs2)cc(OC)c1OC,69*,0,18,3,0.8
CCOC(=O)C1CCN(Cc2ccc(F)cc2)CC1,-6,/,0,6,/
O=C(Nc1ccc(Cl)cc1)NC1(C(=O)NCCCN2CCOCC2)CCCCC1,-14,6,-19,-7,2.7*
